≈ marks a conversion by molar mass, not a printed value. Read-outs that look alike come from different tables or passages of the source.
Columns and labels:
[1] = Single-pass intestinal perfusion; assay type: in vivo, Wistar rats
Outline: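 Male Wistar germ-free and age-matched SPF rats (6-week-old, 250–300 g), n = 6 per group. Fasted 12 h with free water, anaesthetised with intramuscular ketamine-xylazine (80 mg/kg and 20 mg/kg), kept on a heated surface at 37 ± 1 °C. Intestine perfused single-pass in situ for 2 h, sampled at 15-min intervals, and Peff determined. Perfused and unperfused segments were collected for microbiological detection.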

[2] = SPIP in GF rats mono-colonized with BTWT/BFWT or BTΔSPT/BFΔSPT; assay type: in vivo, Wistar rats; conditions: for Peff plateau: SPIP 30 mg/L NAC
Outline: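 Germ-free Wistar rats (6-week-old) fed a fat-free diet (0% kcal fat, 76% carbohydrate, 24% protein) containing only PAA for 12 weeks. Wild-type or SPT-deleted Bacteroides strains, grown anaerobically at 37 °C in BHI with […] cysteine and resuspended in oxygen-free PBS, then given with the diet (10⁸ CFU/μL of PBS per rat, three times weekly) for 8 weeks. In situ single-pass perfusion and Peff determination followed.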

[3] = cited from earlier work
[4] = cited from earlier work; remark: listed apart in the source

With `CC(=O)N[C@@H](CS)C(=O)O` [NAC, N-Acetylcysteine] the Peff plateau ([1]; GF rats, SPIP) was 1.446 × 10^–4 cm/s, the “Peff increase in GF rats than SPF controls” value ([1]; GF vs SPF rats) was “two-fold increase” and the Peff plateau ([2]; GF^BFΔSPT rats) was 1.417 × 10^–4 cm/s. For the same molecule, the “Peff increase than GF^BTWT and GF^BFWT littermates” value ([2]; GF^BTΔSPT and GF^BFΔSPT rats vs wild-type colonized) was “approximately with the two-fold increase”, the Peff plateau ([2]; GF^BTΔSPT rats) was 1.216 × 10^–4 cm/s and the aqueous solubility [3] was 163.9 mg/mL (≈ 1000 mM). The aqueous solubility ([3]; pH 7.4) was 163.9 mg/mL (≈ 1000 mM), the “within-study coefficients of variability (CVs)” value ([4]; different populations) was 35-45% and the tmax ([4]; oral dose of NAC 400 mg, reduced form) was 30 min. The “Bio-availability, reduced form” value ([4]; oral dose of NAC 400 mg) was 4.0%, the “Bio-availability, total drug” value ([4]; oral dose of NAC 400 mg) was 9.1% and the “Cmax of the reduced form” value ([4]; oral dose of NAC 400 mg) was 3.47 µg/mL.
